Data taken from article PMC5659729 (Life sciences, 2017).
“Also recorded” adds a separate entry of the source.

Experiments:
[1] = system: piroxicam-induced inflammatory bowel disease; details: cited from earlier work
Swiss Webster mice = experiment: Diclofenac-induced gastric ulcers, ulcer index scoring; format: in vivo
[2] = system: gastric mucosa of Swiss Webster mice; experiment: Histopathological evaluation of stomach sections; format: in vivo; details: DCF 100 mg/kg alone or after TPPU 0.1 mg/kg or OME 50 mg/kg
[3] = Quantification of pH in gastric content; format: in vivo, mice; details: DCF 100 mg/kg single dose; TPPU 0.1 mg/kg 7 days + DCF; omeprazole 50 mg/kg 5 days + DCF
[4] = Quantification of drugs in plasma by LC-MS/MS; format: in vivo, mice; details: for Alterations in blood levels when TPPU and DCF co-administered: TPPU 0.1 mg/kg/day + DCF 100 mg/kg
TNF-α = experiment: Inflammatory marker in serum by ELISA; format: in vivo, mice; details: for Level of TNF-α in serum versus DCF: pre-treatment TPPU 0.1 mg/kg or OME 50 mg/kg before DCF 100 mg/kg
IL-6 = experiment: Inflammatory marker in serum by ELISA; format: in vivo, mice; details: for Level of IL-6 in serum versus vehicle: DCF 100 mg/kg p.o. single dose; for Level of IL-6 in serum versus DCF: pre-treatment TPPU 0.1 mg/kg or OME 50 mg/kg before DCF 100 mg/kg
In short: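 Blood without anticoagulant was collected at sacrifice 6 h post-dose and spun at 4 °C. Serum IL-6 was measured with a pre-coated mouse ELISA kit, in duplicate, n=3–4 animals, reported as mean ± SD.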

gastric epithelial cells = experiment: TUNEL assay of gastric cell apoptosis; format: in vivo, mice; details: for DCF-induced apoptosis of stomach epithelial cells (TUNEL) versus DCF: pre-treatment TPPU 0.1 mg/kg or OME 50 mg/kg before DCF 100 mg/kg
TxB2/PGE2 = experiment: PGE2 and TxB2 in plasma; format: in vivo, mice; details: for Level of TxB2/PGE2 in plasma of DCF treated mice: TPPU 0.1 mg/kg or omeprazole 50 mg/kg + DCF 100 mg/kg
COX = experiment: PGE2 in stomach as marker of COX activity; format: in vivo, mice; details: TPPU 0.1 mg/kg or OME 50 mg/kg + DCF 100 mg/kg
[5] = mice; cited from earlier work
[6] = system: DCF-induced intestinal ulcers; details: cited from earlier work
recombinant mouse sEH = details: affinity purified recombinant mouse sEH; cited from earlier work
[7] = cited from earlier work
[8] = 16 h after radioactive omeprazole administration; cited from earlier work
CYP3A4 = details: cited from earlier work

## O=C(NC12CC3CC(CC(C3)C1)C2)N[C@H]1CC[C@H](Oc2ccc(C(=O)O)cc2)CC1 [t-AUCB, trans-4-[4-(3-adamantan-1-yl-ureido)-cyclohexyloxy]-benzoic acid]
[1]
  Effect on piroxicam-induced inflammatory bowel disease: decrease piroxicam (a COX inhibitor)-induced inflammatory bowel disease

## O=C(O)Cc1ccccc1Nc1c(Cl)cccc1Cl [Diclofenac, diclofenac sodium]
Swiss Webster mice; single DCF dose 100 mg/kg, 18 h
  Gastric ulcer score 18 h after dosing: returned to normal levels
[2]
  Histopathological observation of gastric mucosa: ulceration was observed
[3]
  Effect on pH of stomach (gastric content): did not alter the pH of stomachs
[4]; Swiss Webster, mouse, plasma, oral, Mean plasma concentration of DCF, mice that received DCF or DCF + TPPU
  concentration at 6 h: 4000 ng/mL
[4]
  Alterations in blood levels when TPPU and DCF co-administered: not observed
[4]; difference not significant, n=4
  Mean plasma concentration of diclofenac, diclofenac only versus DCF + OME: approximately 2 times
TNF-α; DCF 100 mg/kg p.o. single dose
  Level of TNF-α in serum versus vehicle: significant increase (p < 0.05); also recorded: increased level of TNF-α significantly
IL-6
  Level of IL-6 in serum versus vehicle: increased levels of IL-6 significantly
IL-6; listed as DCF
  Level of IL-6 in serum versus vehicle: significant increase (p < 0.05)
Gastric epithelial cells; DCF 100 mg/kg, listed as DCF
  Apoptosis of stomach epithelial cells (TUNEL positive cells) versus vehicle: increased apoptosis significantly
TxB2/PGE2; DCF 100 mg/kg
  Levels of TxB2/PGE2 in plasma versus vehicle: significantly decreased
TxB2/PGE2; data not shown
  Levels of PGE2 in plasma versus vehicle: not statistically (data not shown) different
TxB2/PGE2; mice treated with only DCF, level of detection 20 pM
  Level of TxB2 in plasma: < 20 pM

## CCC(=O)N1CCC(NC(=O)Nc2ccc(OC(F)(F)F)cc2)CC1 [TPPU, N-[1-(1-oxopropyl)-4-piperidinyl]-N′-[4-(trifluoromethoxy)phenyl)-urea]
[2]
  Histopathological observation of gastric mucosa: Ulceration was minimal
[4]
  Alterations in blood levels when TPPU and DCF co-administered: […]
TNF-α
  Level of TNF-α in serum versus DCF: normalized the level of these cytokines; also recorded: decreased level of TNF-α significantly
IL-6
  Level of IL-6 in serum versus DCF: normalized the level of these cytokines; also recorded: decreased level of IL-6 significantly
Gastric epithelial cells
  DCF-induced apoptosis of stomach epithelial cells (TUNEL) versus DCF: decreased DCF-induced apoptosis of gastric cells; also recorded: decreased apoptosis significantly
COX
  Effect on COX activity in stomach (level of PGE2) of DCF treated mice: did not increase the activity of COX
TxB2/PGE2
  Level of TxB2/PGE2 in plasma of DCF treated mice: increased the level of TxB2/PGE2
[5]
  Oral availability: high oral availability
[6]
  Effect on DCF-induced intestinal ulcers: decreased DCF-induced intestinal ulcers
Recombinant mouse sEH
  IC50: […]

## COc1ccc2[nH]c([S+]([O-])Cc3ncc(C)c(OC)c3C)nc2c1 (stereo not shown) [Omeprazole]
Swiss Webster mice; OME 50 mg/kg + DCF 100 mg/kg versus TPPU 0.1 mg/kg + DCF
  Incidence of ulceration relative to TPPU + DCF treated animals: higher
[2]
  Histopathological observation of gastric mucosa: minimized gastric erosion
TNF-α; listed as OME
  Level of TNF-α in serum versus DCF: normalized the level of these cytokines
IL-6; listed as OME
  Level of IL-6 in serum versus DCF: normalized the level of these cytokines
Gastric epithelial cells; listed as OME
  DCF-induced apoptosis of stomach epithelial cells (TUNEL) versus DCF: decreased apoptosis significantly
COX
  Effect on COX activity in stomach (level of PGE2) of DCF treated mice: did not increase the activity of COX
TxB2/PGE2
  Level of TxB2/PGE2 in plasma of DCF treated mice: increased the level of TxB2/PGE2
[7]
  Half-life monitored in the blood: 5 to 15 min
[8]
  Radioactivity of the stomach relative to blood: 100 times
CYP3A4
  Effect on activity of CYP3A4: increase activity of CYP3A4
